Drawing on ChEMBL document CHEMBL2163285, “Chrolactomycins from the actinomycete actinospica” (2012), this text covers MIC for 3 compounds.

Each structure is given as a SMILES string. ≈ marks a conversion by molar mass, not a printed value.

Common to all, as to assay type: functional
The subject of experiment [1] is Staphylococcus aureus. Kind of experiment: Antimicrobial activity against Staphylococcus aureus ATCC 6538P assessed as growth inhibition after 20 to 24 hrs by broth microdilution method. The gist of the method: (§1)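 CLSI broth microdilution in Mueller Hinton broth supplemented with 20 mg/L CaCl2 and 10 mg/L MgCl2. Cells from frozen stocks were seeded at 5 × 10^5 cfu/mL and incubated at 37 °C, then read after 20−24 h. The MIC is the lowest concentration giving complete suppression of visible growth.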

Experiment [2] has as its system Micrococcus luteus. Kind of experiment: Antimicrobial activity against Micrococcus luteus 108 assessed as growth inhibition after 20 to 24 hrs by broth microdilution method. The procedure, abridged: as §1
(In general: Broth dilution looks for growth in wells or tubes with falling amounts of substance.)

Experiment [3] deals with Bacillus subtilis. Kind of experiment: Antimicrobial activity against Bacillus subtilis 168 assessed as growth inhibition after 20 to 24 hrs by broth microdilution method. The procedure, abridged:
as §1

The subject of experiment [4] is Streptococcus pyogenes. Nature of the experiment: Antimicrobial activity against Streptococcus pyogenes 49 assessed as growth inhibition after 20 to 24 hrs by broth microdilution method. The gist of the method:
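Streptococcus pyogenes was grown in Todd Hewitt broth and tested by CLSI broth microdilution. The MIC is the lowest concentration causing complete suppression of visible growth.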

For experiment [5], the system named is Staphylococcus aureus. Kind of experiment: Antimicrobial activity against Staphylococcus aureus ATCC 29213 assessed as growth inhibition after 20 to 24 hrs by broth microdilution method. The gist of the method: as §1

Turning to `C=C1C(=O)[C@]2(OC)C(=O)O[C@@]34C[C@H](C)C(C(=O)O)=C[C@@H]3CCC[C@@H](C)C[C@@H](C)[C@H]1O[C@H]24` (relative stereo), the MIC in experiment [1] was found to be 2 mg/L (≈ 4.62 µM); in experiment [2], 8 mg/L (≈ 18.5 µM); in experiment [3], 8 mg/L (≈ 18.5 µM); in experiment [4] it was 16 mg/L (≈ 37 µM); in experiment [5] it was 2 mg/L (≈ 4.62 µM).
Regarding `C=C1C(=O)[C@]2(OC)C(=O)O[C@@]34C[C@H](C)C(C(=O)O)=C[C@@H]3CCC[C@@H](C)[C@H](O)[C@@H](C)[C@H]1O[C@H]24` (relative stereo), the MIC in experiment [1] was 32 mg/L (≈ 71.3 µM); in experiment [2], 8 mg/L (≈ 17.8 µM); in experiment [3], 128 mg/L (≈ 285 µM); in experiment [4] it was 8 mg/L (≈ 17.8 µM); in experiment [5], 64 mg/L (≈ 143 µM).
Consider `CN[C@H](CC(C)C)C(=O)N[C@H]1C(=O)N[C@@H](CC(N)=O)C(=O)N[C@H]2C(=O)N[C@H]3C(=O)N[C@H](C(=O)N[C@H](C(=O)O)c4cc(O)cc(O)c4-c4cc3ccc4O)[C@H](O)c3ccc(c(Cl)c3)Oc3cc2cc(c3O[C@@H]2O[C@H](CO)[C@@H](O)[C@H](O)[C@H]2O[C@H]2C[C@](C)(N)[C@H](O)[C@H](C)O2)Oc2ccc(cc2Cl)[C@H]1O` [VANCOMYCIN], for which the values for the minimum inhibitory concentration (MIC) in experiment [2] and in experiment [3] were 0.125 mg/L (≈ 0.0863 µM) and 0.25 mg/L (≈ 0.173 µM), respectively.

For orientation: MIC means the smallest concentration in the dilution series that meets the test's criterion for growth inhibition.
